Test system: MS2 coat protein
Assay: apparent Kd, MS2 coat protein; higher = weaker binding; RNA-MaP array; FMN 200 µM where present
Method in brief: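 Designs on Illumina sequencing-chip clusters, transcribed by stalled E. coli RNA polymerase, were exposed to SNAP-549-labelled MS2 coat protein in doubling steps from 0.7 or 1.5 nM up to 3 µM, without and then with constant ligand. The buffer held 100 mM Tris-HCl pH 7.5, 80 mM KCl, 4 mM MgCl2, BSA, DTT, yeast tRNA and Tween-20. Apparent Kd values are medians of filtered per-cluster binding-curve fits to green signal normalised to red-channel RNA signal and control-cluster median Fmax.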

[1] = designed as: OFF switch for flavin mononucleotide, no ligand
[2] = ligand present: flavin mononucleotide, designed as: OFF switch for flavin mononucleotide
[3] = designed as: ON switch for flavin mononucleotide, no ligand
[4] = ligand present: flavin mononucleotide, designed as: ON switch for flavin mononucleotide

Row | Sequence | apparent Kd [1] | apparent Kd [2] | apparent Kd [3] | apparent Kd [4]
1 | AUGCUCAGAGGAUAUACAUGAGGAUCACCCAUGUGUUACCGAGGAGUACGGUCGUCACGUAGAAGGCUGGGUAA | 17.9 nM | 58.8 nM |  | 
2 | GCUGACGAUGUAGGAUAUCUCGACGAUAAGUCGAGAGAAGGACAUGAGGAUCACCCAUGUAAACUCACGUCAGCGAGGAAACUC | 16.1 nM | 17.2 nM |  | 
3 | ACAUGCAUAGCGAUAUGAUCGAAAAGUCAUGUCGCAAAAUUUAGAAGGACAUGAGGAUCACCCAUGUAGGAUAUGGGAGCAUGA |  |  | 57.9 nM | 13.2 nM
4 | UAAAAGACUAGCUGGUAUCUCCACAUGAGGAUCACCCAUGUCUAGGAUAUGAGCAGCAAAGCUGCUUAGAAGGAGACGCUAGUC | 7.67 nM | 8.83 nM |  | 
5 | GACUGAUUACAGAAGGUGUUUGACAUGAGGAUCACCCAUGUGUUAUUCAGUUUCAUUGAAUUUAACAAGGAUAUGUAUAUAUCA |  |  | 220 nM | 101 nM
6 | ACAGCGGAGGCAGGAUAUCGCACAUGAGGAUCACCCAUGUGGUUAUUUACGGGUUGGUGGUCACGCGAGAAGGGCCAACCAUAA | 59 nM | 31.7 nM |  | 
7 | GGUGCACGCACAGGAUAUCCGGCGGAGCUCGUCGGAGAAGGGUGACAUGAGGAUCACCCAUGUACGUGCAACUCGGUUUGAGAG |  |  | 22.4 nM | 48.9 nM
8 | GUAGUGUAUGUAGGAUAUGUGAACGAAACGUUCACAGAAGGACAUGAGGAUCACCCAUGUAUUACAGUCAGCAAUCUGACUGUU | 25.7 nM | 107 nM |  | 
9 | AGAAAUUAGUGAGGAUAUGCAUAAAUUGUAGCUGCAGAAGGCACGGACCACAAGACAUGAGGAUCACCCAUGUGGUAUUUAGAU | 29.9 nM | 34.9 nM |  | 
10 | AAUAUAAAGAGCUGGUAAAACUCGACAUGAGGAUCACCCAUGUAGGAUAUCAGCACGAUAAGUGCUGAGAAGGACAUCCAGCUC | 15.4 nM | 17.6 nM |  | 
11 | GAAUCGAAAAUACGAGCAUGUACACAGGAUAUCCCGUGACAUGAGGAUCACCCAUGUAACACAUUGGAGAAGGGUGUUCACGUA |  |  | 153 nM | 14.8 nM
12 | GCACAUGAUACAGGAUAUGUAUUGGAAUUUAUAAUGAGUUAUAUAAUAUUUACAGAAGGGUAUACAUGAGGAUCACCCAUGUGC | 30.7 nM | 23 nM |  | 
13 | ACAUGAGGAUCACCCAUGUAUUUGUAGGAUAUACACAAUUCUUUAUUACUCUAAUUAAUAUGUUUGUAGAAGGACACUGCAUGA | 9.71 nM | 9.52 nM |  | 
14 | CCCACGAAAGUCGAACGAUGUAGCAGAAGGACAUGAGGAUCACCCAUGUCAGCUGUAACAGCCAUGUAGGAUAUGCUACAUCCC | 5.24 nM | 6.88 nM |  | 
15 | UAUAUGUCAGGAUAUUAGUUGUGGACGAAUAAGACUUCUGCUGAGAAGGGACAUGAGGAUCACCCAUGUUCCUC | 15.8 nM | 19.4 nM |  | 
16 | GACAUGGUCUAGAAGGGCUAUCUAUUUAAGUACGAUUUAGAACAGCAUAGCAGGAUAUGGCUAACAUGAGGAUCACCCAUGUUC |  |  | 40.5 nM | 18.7 nM
17 | AAGAAGUCAGGAUAUGCAUGGCGGGACUUGCGUCGUGGCGUGCAGAAGGGACAUGAGGAUCACCCAUGUGGAGA | 124 nM | 249 nM |  | 
18 | UAUGUGUCAGGAUAUUAAUUAUUGGAGAAUGUGACGAUGAUUAAGAAGGGACAUGAGGAUCACCCAUGUUCAUC | 20.4 nM | 33.6 nM |  | 
19 | AUUAUGUAAGGAUAUCUUACAUGUGACUUCGGUCACUGUUCAGAGAAGGUACAUGAGGAUCACCCAUGUAGAAC | 17.9 nM | 18.4 nM |  | 
20 | UUGUUCUGAGGAUAUACAUGAGGAUCACCCAUGUGUUUCAGCUAGGAGACUAGCGAAUGUAGAAGGCUGUUCUC | 15.4 nM | 15.8 nM |  | 
21 | GUGAAGUAAGGAUAUAGUGGAAAAGAUAAGGUAUGAGAGUUCUAGAAGGUACAUGAGGAUCACCCAUGUUAGGG | 301 nM | 186 nM |  | 

Row | Sequence | apparent Kd [1] | apparent Kd [2] | apparent Kd [3] | apparent Kd [4]
22 | UUUUAGGCAGGAUAUACAUUUUUUUUAUUAUCCUCAUUAUUACAUGAGGAUCACCCAUGUAGAAGGGCCAUUUU | 48.1 nM | 50.2 nM |  | 
23 | CUUUUGUGAGGAUAUCAGUAGUAAAAAAAUAAAAUUACUAUUGAGAAGGCACAUGAGGAUCACCCAUGUUCCUC | 34.5 nM | 168 nM |  | 
24 | AGUGUGUGGCAGGAUAUGCGAUUUGUCGGUGUAGCAGAAGGGUCUACAUGAGGAUCACCCAUGUGUGCGGUUGA | 438 nM | 446 nM |  | 
25 | GGAGAUACAUGAGGAUCACCCAUGUAGGAUAUAUAGUAUAUAUAUAGCGAAAGCUAUAUAUAUAUAUAGAAGGGCGUACACACC | 7.67 nM | 8.02 nM |  | 
26 | GCUCAUAUCACAGGAUAUGGCCAGCAAAUUUGGCCAGAAGGGUGAUUCAUAUUAAAAUCACAUGAGGAUCACCCAUGUACGGCA |  |  | 166 nM | 321 nM
27 | AAUUAACUCACAGGAUAUAGCAGAGGUCGCGCGAACUUACAGGCGACGAGGCUAGAAGGGUGACCACAUGAGGAUCACCCAUGU |  |  | 770 nM | 72.4 nM
28 | GUGAGCUCGUGAGGAUAUACAACACUGCUUCGGCAGUGUAUUAAGAUCACAUGAGGAUCACCCAUGUAGAAGGCACGAGCUGAU | 14.5 nM | 272 nM |  | 
29 | CCUCGACAUGAGGAUCACCCAUGUCAGGAUAUUGUGUUUUGGGUUUUUUACCUUUUGGCAAGAAGGGAUGUGUG | 15.5 nM | 19.1 nM |  | 
30 | GAGUAGUUGGGAGGAUAUCGAUUGUUAUAGAAUCGAGAAGGUUCUAACAUGAGGAUCACCCAUGUAGGACUAUUCCUGUGUAUC |  |  | 71.8 nM | 65.4 nM
31 | AUGCGGUCAGGAUAUGCAUGGCGGGACUUGCGUCGUGGCGUGGAGAAGGGACAUGAGGAUCACCCAUGUGGAGU | 79 nM | 45.2 nM |  | 
32 | GCCUAUUCGUGCAGUUAAGGAGCUCAGGAUAUCGCAAUAACAUGAGGAUCACCCAUGUCCGAAUACGAGAAGGGAGGUCCGACG |  |  | 140 nM | 13.9 nM
33 | CAUUAACAUGAGGAUCACCCAUGUGAGGAUAUGAUAUUACUUGGACAGCUGUGGUCAAUCAGAAGGCACAUCUU | 27.8 nM | 32.9 nM |  | 
34 | UGUGUCAUCGAGAAGGCCUCAACAUGAGGAUCACCCAUGUUGUAAUAUGGGAGGAUAUCGAUGAUACAGCUACGUUUCGUAGCA |  |  | 19 nM | 6.11 nM
35 | CGCAACAUACAGAAGGAGUAAAUUAGAAGUGUACUAGGAUAUGUAAACAUGAGGAUCACCCAUGUCGAAUGUGUUAUAGUUGCG | 8.24 nM | 8.53 nM |  | 
36 | ACCAUUUACUAAUUUUCUAUACAUGAGGAUCACCCAUGUUUUGAGGAUAUCAGCGUGAAACACGCUGAGAAGGCAAAACAUUCG | 142 nM | 387 nM |  | 
37 | CCUUUAAAGAUCCAAAAUUUCAACAUGAGGAUCACCCAUGUGCAGGAUAUCGUGCCAGUGAUGUACGAGAAGGGCAGACUCUGC | 119 nM | 149 nM |  | 
38 | GUAGCUAUCGGAGGAUAUUCAUACCGGAAACGGACAUGAGGAUCACCCAUGUGGCGAAAGCCUUGGGAGAAGGCUGAUAGCUAC |  |  | 257 nM | 7.37 nM
39 | AAUUGAAACGUAGGAUAUCGCACUAAUUUUAAACGAGAAGGACGUACAUGAGGAUCACCCAUGUUAAAUGGUGUAGAUUAGAUG | 156 nM | 692 nM |  | 
40 | AAUAACAGAGGAUAUACUAUUUUAUGUGUUUAUUGUUUUAAACAUGAGGAUCACCCAUGUAGAAGGCUGAAUAA | 29.3 nM | 44.3 nM |  | 
41 | GUGGUCAGACAUGAGGAUCACCCAUGUGGAAUAAAUAACAACUAGGAUAUAUAAUAUAGGAUAUAAUAGAAGGAGUGAUUGGUG |  |  | 141 nM | 188 nM
42 | CUCGUCUGGAAACGGAGCGGCCAACAUGAGGAUCACCCAUGUGAGGAUAUGCCUACUAAAAGUAGGCAGAAGGCGCACUUGGCA | 23.6 nM | 34.1 nM |  | 

Source: the EternaBench riboswitch data
